Experimental data: ChEMBL document CHEMBL1152638, “Natural product leads for drug discovery: isolation, synthesis and biological evaluation of 6-cyano-5-methoxyindolo[2,3-a]carbazole based ligands as antibacterial agents” (Bioorg Med Chem, 2009)
In brackets after ≈: the same amount, converted by molar mass. Counter-ions that a name gives are not always drawn.

What was measured:
Bacillus anthracis = experiment: Antibacterial activity against Bacillus anthracis deltaANR after 14 hrs by microplate alamar blue assay; assay type: functional
[1] = test system: Mycobacterium tuberculosis; experiment: Antitubercular activity against Mycobacterium tuberculosis H37Rv after 16 to 24 hrs by microplate alamar blue assay; assay type: functional
How it was run: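 H37Rv (ATCC 27294) in Middlebrook 7H12; twofold dilutions from 12.8 mM DMSO stocks, final 128 to 0.5 μM; 1 × 10^5 cfu/mL inoculum, aerobic 37 °C. Day 7: Tween 80 plus Alamar Blue added, then 16–24 h more. Fluorescence ex 530/em 590 nm; MIC is lowest concentration giving ≥90% reduction versus bacteria-only controls; rifampin, isoniazid positive controls.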

Human alphaherpesvirus 2 = experiment: Antiviral activity against HSV2 infected in mink lung cells assessed as reduction in viral titer at 1 ug/ml; assay type: functional; set-up: scale not given: the % may be the effect or the level left
[2] = Cytotoxicity against human KB cells; assay type: cell-based; details: read-out: MIC
[3] = Cytotoxicity against human LoVo cells; assay type: cell-based; details: read-out: MIC

COc1c(C#N)c2c3ccccc3n(C)c2c2[nH]c3ccccc3c12
MIC (Bacillus anthracis): > 200 µM | MIC [1]: > 128 µM

COc1c(C(N)=O)c2c3ccccc3[nH]c2c2c1c1ccccc1n2C
MIC [1]: > 128 µM

COc1c(C#N)c2c3ccccc3n(C)c2c2c1c1ccccc1n2C
MIC (Bacillus anthracis): > 200 µM | MIC [1]: > 128 µM

COc1c(C#N)c2c3ccccc3[nH]c2c2c1c1ccccc1n2Cc1ccccc1
MIC (Bacillus anthracis): > 200 µM | MIC [1]: 44.1 µM (≈ 17.7 µg/mL)

Cn1c2ccccc2c2c(O)c(C#N)c3c4ccccc4[nH]c3c21
MIC (Bacillus anthracis): 6.3 µM (≈ 1.96 µg/mL) | MIC [1]: 56.6 µM (≈ 17.6 µg/mL)

N#Cc1c(O)c2c3ccccc3n(Cc3ccccc3)c2c2[nH]c3ccccc3c12
MIC (Bacillus anthracis): 1.6 µM (≈ 0.62 µg/mL) | MIC [1]: 60.6 µM (≈ 23.5 µg/mL)

COc1c(C#N)c2c3ccccc3[nH]c2c2[nH]c3ccccc3c12
MIC (Bacillus anthracis): 6.3 µM (≈ 1.96 µg/mL) | MIC [1]: > 128 µM

COc1c(C#N)c2c3ccccc3[nH]c2c2c1c1ccccc1n2C
Activity (Human alphaherpesvirus 2): 95% | MCC [2]: 5 µg/mL | MCC [3]: 5 µg/mL | MIC (Bacillus anthracis): > 200 µM | MIC [1]: > 128 µM

N#Cc1c(O)c2c3ccccc3[nH]c2c2[nH]c3ccccc3c12
MIC (Bacillus anthracis): 1.6 µM (≈ 0.476 µg/mL) | MIC [1]: 15 µM (≈ 4.46 µg/mL)

O=C(O)c1cn(C2CC2)c2cc(N3CCNCC3)c(F)cc2c1=O [CIPROFLOXACIN HYDROCHLORIDE]
MIC (Bacillus anthracis): 0.1 µM

NNC(=O)c1ccncc1 [ISONIAZID]
MIC [1]: 0.6 µM (≈ 0.0823 µg/mL)

CO[C@H]1/C=C/O[C@@]2(C)Oc3c(C)c(O)c4c(O)c(c(/C=N/N5CCN(C)CC5)c(O)c4c3C2=O)NC(=O)/C(C)=C\C=C\[C@H](C)[C@H](O)[C@@H](C)[C@@H](O)[C@@H](C)[C@H](OC(C)=O)[C@@H]1C [RIFAMPIN]
MIC [1]: 0.1 µM (≈ 0.0823 µg/mL)

CN[C@@H]1C[C@H]2O[C@@](C)([C@@H]1OC)n1c3ccccc3c3c4c(c5c6ccccc6n2c5c31)C(=O)NC4 [STAUROSPORINE]
MIC (Bacillus anthracis): 128 µM (≈ 59.7 µg/mL) | MIC [1]: 14.7 µM (≈ 6.86 µg/mL)
